Key:
[1] = biological target: T1, C-X-C chemokine receptor type 2 (Homo sapiens, UniProt P25025); test: Displacement of [125I]IL8 from human recombinant CXCR2 expressed in HEK293 membranes by SPA
T1 sequence (P25025 whole entry): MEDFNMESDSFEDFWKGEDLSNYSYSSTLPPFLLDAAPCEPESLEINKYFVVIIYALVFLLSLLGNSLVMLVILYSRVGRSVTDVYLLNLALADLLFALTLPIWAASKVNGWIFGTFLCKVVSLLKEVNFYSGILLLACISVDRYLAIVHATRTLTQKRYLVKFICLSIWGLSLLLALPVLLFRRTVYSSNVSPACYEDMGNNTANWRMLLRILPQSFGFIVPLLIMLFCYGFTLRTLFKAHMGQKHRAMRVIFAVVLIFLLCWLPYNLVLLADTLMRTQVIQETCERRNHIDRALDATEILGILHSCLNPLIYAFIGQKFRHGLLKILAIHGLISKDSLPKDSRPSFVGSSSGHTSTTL
Method in brief: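 Human recombinant CXCR2 in HEK293 cell membranes, screened by scintillation proximity assay at the HTS stage. SPA actives were then validated in a conventional filter-wash [125I]IL8 binding assay on hrCXCR2.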

[2] = biological target: T2, C-X-C chemokine receptor type 2 (Homo sapiens) (UniProt P25025); test: Inhibition of CXCR2 at 10 uM
T2 sequence (whole entry): T1 sequence (P25025 whole entry)

[3] = Clearance in human liver microsome; type: ADME; details: liver microsomes
[4] = Clearance in iv dosed rat; type: ADME, organism-based; details: in vivo
[5] = Volume of distribution in iv dosed rat; type: ADME, organism-based; details: in vivo, read-out: Vdss
[6] = Half life in iv dosed rat; type: ADME, organism-based; details: in vivo
[7] = biological target: T3, Interleukin-8 receptors, CXCR1/CXCR2 (Homo sapiens, UniProt P25025+P25024); test: Inhibition of GROalpha-stimulated intracellular calcium mobilisation in human neutrophils by FLIPR; type: functional, cell-based
T3 sequence (P25025 whole entry): T1 sequence (P25025 whole entry)
T3 sequence (P25024 whole entry): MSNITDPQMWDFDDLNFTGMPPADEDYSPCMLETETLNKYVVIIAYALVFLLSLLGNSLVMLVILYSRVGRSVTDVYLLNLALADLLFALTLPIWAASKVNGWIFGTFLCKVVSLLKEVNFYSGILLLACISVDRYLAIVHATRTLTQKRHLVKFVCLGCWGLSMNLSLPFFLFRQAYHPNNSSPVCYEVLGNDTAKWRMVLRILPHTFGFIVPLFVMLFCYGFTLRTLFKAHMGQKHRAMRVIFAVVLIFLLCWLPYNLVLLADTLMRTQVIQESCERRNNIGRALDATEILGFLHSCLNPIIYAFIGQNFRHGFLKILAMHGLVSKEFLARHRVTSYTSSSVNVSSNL

[8] = Distribution coefficient of the compound, log D; type: physicochemical; details: octanol/water
[9] = Oral bioavailability in rat; type: ADME, organism-based; details: in vivo
[10] = Protein binding in plasma; type: ADME, cell-free; details: human, read-out: PPB (converted)

Structure (SMILES) | IC50 [1] [nM] | inhibition [2] [%] | also measured
CC[C@H](CO)Nc1nc(SCc2cccc(F)c2F)nc2nc(N)sc12 | 9.5 |  | 
CCCCCSc1nc(NCCO)c2sc(N)nc2n1 | 7000 |  | 
Nc1nc2nc(SCc3cccc(F)c3F)nc(Cl)c2s1 |  | < 50 | 
Nc1nc2nc(SCc3ccccc3)[nH]c(=O)c2s1 | 1300 |  | microsomal CLint [3]: < 3 µL/min/mg
COC(=O)CSc1nc(SCc2ccccc2)nc2nc(N)sc12 |  | < 50 | 
CCCCCSc1nc(O)c2sc(NC(C)=O)nc2n1 |  | < 50 | 
Nc1nc2nc(SCc3ccccc3)nc(Cl)c2s1 |  | < 50 | 
CC(C)(CO)Nc1nc(SCc2cccc(Oc3ccccc3)c2)nc2nc(N)sc12 | 50 |  | 
CC[C@H](CO)Nc1nc(SCc2cccc(Oc3ccccc3)c2)nc2nc(N)sc12 | 350 |  | 
Nc1nc2nc(SCc3cccc(F)c3F)[nH]c(=O)c2s1 | 270 |  | microsomal CLint [3]: 2 µL/min/mg; clearance [4]: 9.5 mL/min/kg; Vd [5]: 0.9 L/kg; half-life [6]: 3.5 h
CC[C@@H](CO)Nc1nc(SCc2ccccc2)nc2nc(N)sc12 | 3900 |  | 
Nc1nc2nc(SCc3ccccc3)nc(N)c2s1 | 10000 |  | 
CC(C)(CO)Nc1nc(SCc2cccc(F)c2F)nc2nc(N)sc12 | 14 |  | IC50 [7]: 40 nM; microsomal CLint [3]: 31 µL/min/mg; logD [8]: 3.4; clearance [4]: 25 mL/min/kg; Vd [5]: 1.9 L/kg; half-life [6]: 1.2 h; bioavailability [9]: 15%; fraction unbound [10]: 0.016
CCSc1nc(O)c2sc(N)nc2n1 |  | < 50 | 
CCCCCSc1nc2ncsc2c(=O)[nH]1 | 10000 |  | 
Nc1nc2nc(SCc3ccccc3)nc(SCC(=O)O)c2s1 |  | < 50 | 
CSc1nc(O)c2sc(N)nc2n1 |  | < 50 | 
CCCCCSc1nc(NC2CCCC2)c2sc(N)nc2n1 |  | < 50 | 
Nc1nc2nc(SCc3cccc(Oc4ccccc4)c3)[nH]c(=O)c2s1 | 480 |  | 
Nc1nc2nc(SCc3ccccc3)nc(SCCO)c2s1 |  | < 50 | 
CCCCCSc1nc(O)c2sc(N)nc2n1 | 10000 |  | IC50 [7]: 2000 nM; microsomal CLint [3]: 18 µL/min/mg; logD [8]: 2.9
Nc1nc2nc(SCc3cccc(Oc4ccccc4)c3)nc(Cl)c2s1 |  | < 50 | 
CCCCCSc1nc(N(CC)CC)c2sc(N)nc2n1 |  | < 50 | 
CCCCCSc1nc(O)c2sc(Br)nc2n1 |  | < 50 | 
CCCCCSc1nc(O)c2sc(NC)nc2n1 |  | < 50 | 
CC[C@@H](CO)Nc1nc(SCc2cccc(Oc3ccccc3)c2)nc2nc(N)sc12 | 1400 |  | 
CCCCCSc1nc(Cl)c2sc(N)nc2n1 |  | < 50 | 
CC[C@H](CO)Nc1nc(SCc2ccccc2)nc2nc(N)sc12 | 120 |  | microsomal CLint [3]: 6 µL/min/mg; clearance [4]: 40 mL/min/kg; Vd [5]: 2.2 L/kg; half-life [6]: 1 h
CCCCCSc1nc(NCCCO)c2sc(N)nc2n1 |  | < 50 | 

— ChEMBL document CHEMBL1149469, “Hit-to-Lead studies: the discovery of potent, orally bioavailable thiazolopyrimidine CXCR2 receptor antagonists” (Bioorg Med Chem Lett, 2006)
